This is an account of results in publication PMC11890989 (Zoological Research, 2025).

Entries after “also recorded” stand apart in the source; their conditions may differ.

The subject of experiment [1] is AjTRHR. Description: Ligand binding assays / receptor activation summary. The note with it: for agonism at AjTRHR: bioinformatics and ligand-binding assays, cAMP/PKA-ERK/MAPK cascade and possibly Ca^2+-dependent pathway. It is filed as cell-based, Apostichopus japonicus.
Experiment [2] deals with AjTRHR. The experiment can be described thus: SRE-Luc reporter assay. The class given is cell-based, Apostichopus japonicus. Conditions: 10^-9-10^-5 mol/L; HEK293T expressing AjTRHR; Supplementary Figure S6. For orientation: Reporter assays use an easily measured gene product as a stand-in for the process of interest.
In experiment [3] the test system is AjTRHR. Description: cAMP content. It is filed as cell-based, Apostichopus japonicus. Conditions: 10^−9–10^−5 mol/L, 30 min; HEK293T, AjTRHR-pcDNA3.1(+); Figure 4C (AjTRH7), Figure 6A (AjTRH1). In a few lines:
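HEK293T cells transfected with AjTRHR-pcDNA3.1(+) or empty pcDNA3.1(+) were exposed to gradient-diluted peptide (10^−9–10^−5 mol/L) for 30 min. Cells were then washed twice in PBS and lysed, and intracellular cAMP was quantified with a commercial cAMP assay kit.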

Experiment [4] relates to Apostichopus japonicus. Description: In vivo feed intake rate. Conditions: AjTRH1/AjTRH7 injection, A. japonicus. An outline of the steps:
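Sub-adult sea cucumbers (~30 g) were held in UV-sterilised filtered seawater at 18–20°C, 32 ppt and 12:12 h light/dark. They were fed ad libitum each morning with commercial feed mixed 1:3 with sea mud. Six groups were set up, each in five tanks of six animals. Test peptide in sterile seawater (0.5 or 0.05 mg/mL) or seawater alone was injected at 0.1% (v/w) via the mouth into the coelom at noon every two days, for over 25 days. Uneaten food was collected daily, dried and weighed. FI was calculated per a prior method, and tank was a random factor in linear mixed models with Tukey tests.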

Experiment [5] has as its system rats. The note with it: obese rats, prolonged TRH administration; ref Al-Arabi & Andrews, 2006; cited from earlier work.
For experiment [6], the system named is rodents, such as rats and squirrels. The note with it: ref Al-Arabi & Andrews, 2006, Frare et al., 2021, Puga et al., 2016, Schuhler et al., 2007, Schwartz et al., 2013, Steward et al., 2003; cited from earlier work.
The test system of experiment [7] is AjTRHR. Description: Intracellular Ca2+ mobilization. The class given is cell-based, Apostichopus japonicus. The note with it: negative control, reverse sequence of AjTRH7; Supplementary Figure S3B. An outline of the steps: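 HEK293T cells were grown in DMEM with 10% FBS at 37°C and 5% CO2. At ~70% confluence they were transfected by lipofection with receptor-pcDNA3.1(+). Cells were loaded with 3 μmol/L Fura-2/AM for 30 min, then stimulated with peptide. Test peptides spanned 10−9–10−5 mol/L, with reversed-sequence peptide or empty-vector cells as negative controls. Fluorescence was read on a plate reader. Experiments were repeated independently at least three times.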

Experiment [8] concerns AjCCKP1. The experiment can be described thus: In vivo relative AjCCKP1 expression in circumoral nerve ring. Set-up: species or system Apostichopus japonicus. The note with it: AjTRH7 0.5 mg/mL (HTG) injection; F(2,10)=6.852, P<0.05; Figure 7A.
For experiment [9], the system named is AjTRHR. The experiment can be described thus: ERK1/2 phosphorylation. The class given is cell-based, Apostichopus japonicus. Conditions: AjTRH7 10^−6 mol/L. In a few lines: (§1)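 HEK293T cells (DMEM, 10% FBS, 37°C, 5% CO2) were transfected at ~70% confluence with AjTRHR-pcDNA3.1(+) or empty vector using Lipofectamine 2000. Receptor cells received 10^−6 mol/L peptide for 0, 5, 15, 30, 45 or 60 min at 37°C. Lysate protein was BCA-normalised, run on 10% SDS-PAGE, blotted to PVDF and probed for pERK1/2 (1:2 000) and total ERK1/2 (1:1 000). Bands were ECL-detected and densitometry expressed as pERK/tERK; six repetitions, mean+SEM.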

For experiment [10], the system named is HEK293T cells transfected with empty pcDNA 3.1(+) vector. The experiment can be described thus: ERK1/2 phosphorylation, empty pcDNA 3.1. It is filed as cell-based, human. Conditions: AjTRH7 10^−5 mol/L, negative control, Figure 4E. In a few lines: as §1
Experiment [11] deals with AjCCKP1. The experiment can be described thus: In vivo relative AjCCKP1 expression in intestine, RT-qPCR. Set-up: species or system Apostichopus japonicus. The note with it: AjTRH7 0.05 mg/mL (LTG) injection; F(2,10)=8.091, P<0.05; Figure 7B. (In qPCR the cycle at which signal appears reflects the starting amount.)
The subject of experiment [12] is Apostichopus japonicus. The experiment can be described thus: In vivo weight gain rate. The note with it: 0.05 mg/mL (LTG) vs 0.5 mg/mL (HTG) AjTRH7. An outline of the steps:
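Sub-adult sea cucumbers (30±5.8 g) were kept in filtered UV-sterilised seawater (18–20°C, 32 ppt, 12:12 h light/dark), six per tank and five tanks per group (30 per group), fed ad libitum each morning (commercial feed:sea mud 1:3). Peptide in sterile seawater at 0.5 or 0.05 mg/mL, or seawater alone, was injected orally into the coelom at 0.1% (v/w) every two days at noon for over 25 days. Body weight was taken at start and end to derive WGR. Analysis used linear mixed models with tank as random factor and Tukey tests.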

Take pQYFA [AjTRH1]: the “agonism at AjTRHR” value in experiment [1] was “activates AjTRHR by increasing cAMP levels”. For the same substance, the “binding to AjTRHR” value in experiment [1] (inferred from receptor assays in HEK293T cells expressing AjTRHR) is reported as “binds to AjTRHR”. The “Ca2+ mobilization (SRE-driven luciferase activity)” value in experiment [2] is on record as “no Ca^2+ mobilization was observed; also recorded: does not induce significant Ca^2+ influx”. Also, the cAMP accumulation entry in experiment [3] is “cAMP accumulation”. In experiment [4], the “food intake (summary)” value was “inhibited food intake”.

Take thyrotropin-releasing hormone [TRH]: in [5], the body weight entry is listed as “reduced body weight”, the food intake entry is “suppress food intake” and the resting metabolic rate result is listed as “elevate resting metabolic rates”. In [6], the “feeding motivation and feeding behavior” value was “suppress feeding motivation and inhibit feeding behavior”.

In the case of EWFKWPSGPLQ, the “Ca2+ response to reverse peptide sequence” value in experiment [7] is “no observable responses”.

Turning to pQLPGSPWKFWE [AjTRH7], the “agonism at AjTRHR” value in experiment [1] was “acts as an agonist for AjTRHR”. Moreover, the cAMP accumulation entry in [3] is “cAMP accumulation”. For the same substance, in experiment [8], the “AjCCKP1 expression in CNR” value was “significantly up-regulated”. For the same substance, the “p-ERK1/2 activity at 15 min” value in experiment [9] (15 min, 37°C, mean±SEM (n=6), F(5,10)=5.563, P<0.05, Figure 4E) was “markedly increased”. Moreover, in experiment [9] (30 min, 37°C, mean±SEM (n=6), F(5,10)=5.563, P<0.05, Figure 4E), the “p-ERK1/2 activity at 30 min” value is given as “markedly increased”. Further, in [9] (after 15 min peak, up to 60 min), the “p-ERK1/2 after the peak” value is given as “subsequently returning to baseline levels”. In addition, the “food intake (summary)” value in experiment [4] was “inhibited food intake”. Besides, in experiment [10], the “p-ERK1/2 response in empty vector cells” value was “no significant responses”. Also, in experiment [11], the “AjCCKP1 expression in intestine” value is listed as “significantly up-regulated”. In experiment [12], the “inhibitory effect, LTG compared with HTG (WGR context)” value was “stronger inhibitory effect in the LTG group than in the HTG group”.
